High-throughput results (PubChem BioAssay)
LEDGF integ inh: blocks HIV-1 LEDGF/p75-dependent DNA integration; TR-FRET IN-LEDGF/p75 DNA integration, Eu/Cy5; inhibition, % at 3.7 µM; 370,000 compounds, 0.64% hits; AID 743269;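 active = inhibition above the screen-wide mean plus 3 SD, cut at about 13% in these data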;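 also: signal is the Cy5 over europium emission ratio at 671 and 618 nm; 0% = plate median of compound wells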
ABHD5 PLIN5 PPI: blocks binding of human ABHD5 to perilipin-5 | AID 602281 | inhibition, % at 4 µM | Q00G26+Q8WTS1 | Split G. princeps luciferase complementation, luminescence, 4 h | 360,000 compounds, 0.78% hits;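 active = inhibition above the mean inhibition across every tested compound plus 3 SD, cut at about 22% in these data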;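 also: 0% = DMSO only wells and the 100% control is not disclosed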
MBD2 inh: blocks human MBD2 binding to methylated DNA; Q9UBB5; inhibition, % at 4.4 µM; TR-FRET, MBD2 binding to methylated oligonucleotide; 370,000 compounds, 0.31% hits; in the data active = inhibition above about 13%
RBBP9 inh: inhibitors of human serine hydrolase RBBP9 | recombinant RBBP9, FP-Rh probe fluorescence polarization | O75884 | AID 1515 | 220,000 compounds, 0.2% hits | inhibition, % at 7.94 µM;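 active = inhibition above the campaign mean of all tested compounds plus 3 SD, cut at about 14% in these data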;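 also: plate controls were DMSO wells with RBBP9 for no effect and wells lacking RBBP9 protein for full effect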
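Material: RBBP9 protein. Amount: RBBP9 at 2.5 µM in dispensed solution, before mixing. Schedule: 30 min then 45 min, 25 °C. Medium: Tris buffer pH 8.0, NaCl, Pluronic. Measured by: fluorescence polarization. Measure: percent inhibition from mP, scaled between DMSO and no-protein wells. Replication: one well per compound.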
PRMT1 FP inh: blocks human protein arginine methyltransferase 1. Q99873. recombinant PRMT1, activity-based probe fluorescence polarization. inhibition, % at 2.79 µM. 370,000 compounds, 1.3% hits;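 active = inhibition above about 21% made by adding two undisclosed values, limit read from the data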
Target sequence (Q99873 whole entry, looked up): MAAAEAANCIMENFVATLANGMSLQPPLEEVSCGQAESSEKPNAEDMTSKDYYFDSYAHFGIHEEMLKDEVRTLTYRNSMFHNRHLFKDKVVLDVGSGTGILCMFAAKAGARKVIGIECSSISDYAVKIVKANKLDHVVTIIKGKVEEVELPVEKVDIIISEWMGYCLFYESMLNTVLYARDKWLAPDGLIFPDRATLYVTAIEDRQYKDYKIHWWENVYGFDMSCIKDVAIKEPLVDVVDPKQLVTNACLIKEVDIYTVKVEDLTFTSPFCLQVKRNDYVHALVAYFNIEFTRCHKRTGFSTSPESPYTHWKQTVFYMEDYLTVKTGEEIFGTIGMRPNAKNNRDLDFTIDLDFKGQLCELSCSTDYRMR
UHRF1 binding: UHRF1 methyl-DNA binding inhibition | Q96T88 | UHRF1 binding to methylated oligo, TR-FRET | inhibition, % at 4.4 µM | 370,000 compounds, 0.75% hits; in the data active = inhibition above about 21%;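 also: UHRF1 SRA domain binding a hemimethylated CpG hairpin DNA probe; 0% = median of test compound wells and 100% = reference inhibitor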
* marks the source's active call; other numbers are inactive results; · = no result shown. This is a sample that favours compounds with a hit; in the whole collection about 3.1% have one here.

SMILES	LEDGF integ inh	ABHD5 PLIN5 PPI	MBD2 inh	RBBP9 inh	PRMT1 FP inh	UHRF1 binding
CCCC[C@@H](C)C[C@@H](C)C(=O)N(C)[C@@H](CC(C)C)C(=O)N[C@H](C(=O)N(C)[C@H](C(=O)N1C[C@@H](O)C[C@H]1C(=O)N1C(=O)C=C[C@@H]1C)C(C)C)C(C)OC(C)=O (some centres undefined)	·	43.0*	·	·	·	·
CC(C)CNC(=O)c1c(N)n(Cc2ccco2)c2nc3ccccc3nc12	5.8	21.8	-4.6	1.3	40.1*	-0.1
CCN(CC)c1ccc(CNCCc2ccccc2F)cc1	-0.5	9.5	-3.5	-8.2	0.4	0.3
CCN(CC)C(=O)N[C@H]1C[C@@H]2c3cccc4[nH]cc(c34)C[C@H]2N(C)C1	0.7	-10.4	-7.3	-6.8	15.2	-6.1
C[C@]12CC[C@@H]3c4ccc(O)c(O)c4CC[C@H]3[C@@H]1CC[C@@H]2O	-0.6	5.6	8.1	-2.3	35.2*	1.4
C=CCN(CC#CCO)Cc1ccc(OC)cc1OC	-2.5	·	3.6	·	-3.3	-3.6
COc1ccc(N2C(=O)CC(=O)NC2=O)cc1	-1.2	22.3*	-4.4	-3.0	7.4	-3.0
CC(C)C[C@H]1N=C(c2ccccc2)c2ccccc2N(CC(=O)NC(C)(C)C)C1=O	-3.6	·	2.8	·	-1.7	-3.6
Brc1ccc2c(c1)-n1nncc1CNC2	5.4	·	1.0	·	-6.5	34.9*
COC(=O)C1=C(c2ccc(-c3ccccc3)c(F)c2)C[C@@H]2CC[C@H]1N2C(=O)NCC1CC1	0.5	-3.6	-0.3	·	-2.2	-3.2
COC(=O)C1CN(C#N)N(c2ccc(Cl)cc2)C12c1ccccc1-c1ccccc12 (centres undefined)	·	74.0*	·	-6.9	·	·
CC(Cc1ccccc1)NCc1ccccc1O (centres undefined)	-4.3	4.4	3.0	-10.4	5.5	34.8*
O=C1NC(=O)C(Sc2ccccc2[N+](=O)[O-])C(=O)N1	3.7	-4.3	-2.0	·	56.5*	-1.3
CCCCNC(=O)c1c(N)n(CCCOC)c2nc3ccccc3nc12	1.2	-25.3	-0.3	-7.3	4.2	4.4
O=C1CC=C2C3CC4N(CCC45c4cc(O)c(O)cc4N1C25)CC3=CCBr (centres undefined)	62.1*	10.4	15.3*	·	16.5	31.1*
O=C(O)CCn1cc(C=C2C(=O)NC(=O)NC2=O)c(-c2cc3ccccc3oc2=O)n1	-4.9	22.2*	-2.3	-8.8	19.0	-2.5
CC1=NN=C(c2ccc(N)cc2)c2cc3c(cc2C1)OCO3	-4.7	-3.4	-2.9	·	3.8	0.3
N#CCCn1cc(C(=O)Nc2ccccc2Br)c(-c2ccc([N+](=O)[O-])cc2)n1	-0.4	-4.8	1.8	-2.4	1.1	11.4
C=Cc1cc(OC)c2c(c1)c(=O)oc1c2cc(OC)c2c(O)ccc(C3OC(C)C(O)C(C)(O)C3O)c21 (centres undefined)	10.2	6.6	31.2*	·	1.7	10.0
COc1cc(O)c(C(=O)O)c(-c2cc(O)c(O)cc2C)c1	9.7	19.4	4.1	·	66.9*	1.0
O=[N+]([O-])c1ccc(N(CCO)CCO)c2c1no[n+]2[O-]	10.1	11.1	-27.4	·	18.8	-22.7
Cc1ccc(N2C(=O)NC(=O)/C(=C/c3ccc(OC(=O)c4cccs4)cc3)C2=O)cc1	-1.9	34.3*	2.5	-10.4	10.3	0.4
C=C[C@@H]1C2=CCOC(=O)C2=CO[C@H]1O[C@@H]1O[C@H](CO)[C@@H](O)[C@H](O)[C@H]1O	1.5	2.6	1.4	·	1.8	2.6
O=c1c2ccccc2nc(CNc2ccccc2)n1-c1ccccc1	3.6	-0.1	0.1	-0.7	-1.4	-2.0
CN1CCN(c2ccc([N+](=O)[O-])c3no[n+]([O-])c23)CC1	0.7	-0.2	-29.2	-5.1	112.0*	-26.8
COC(=O)C1=C(c2cccc(OCc3ccccc3)c2)C[C@@H]2CC[C@H]1N2C(=O)NCc1ccc(Cl)cc1	-1.4	-2.8	-0.8	·	0.3	0.4
CCOC(=O)c1c(NS(=O)(=O)c2ccccc2)n(CCCOC)c2nc3ccccc3nc12	20.0*	-6.3	8.2	0.5	2.8	13.2
O=C1CC=C2C3CC4N(CCC45c4ccccc4N1C25)CC3=CCO (centres undefined)	0.4	-0.8	3.7	·	-1.7	-3.3
Cc1ccc(CNCCc2ccccc2F)cc1	2.1	0.2	10.2	5.7	-2.1	24.9*
C[C@]12CC[C@H]3[C@@H](CCC4=CC(=O)CC[C@@H]43)[C@@H]1CC[C@@H]2O	-0.9	9.1	2.5	·	5.3	0.6
